According to ChEMBL document CHEMBL2021892, “Rational design, synthesis and anti-proliferative properties of new CB2 selective cannabinoid receptor ligands: an investigation of the 1,8-naphthyridin-2(1H)-one scaffold” (Eur J Med Chem, 2012):
Calls of active or inactive are those of the source. The rule behind the calls is not given here.

How the values were obtained:
DU-145 [1] = experiment: Down-regulation of CB2 receptor protein level in human DU145 cells at 0.3 uM after 24 hrs by immunoblot analysis in presence of CB2 receptor antagonist SR144528; assay type: functional, cell-based
Procedure, shortened: (§1)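 DU-145 cells incubated 24 h with ligand at 0.3 µM, with or without SR144528 at 3 µM. Cells washed in PBS, lysed at pH 7.5 in HEPES/NaCl/EDTA/NaF/vanadate/Triton buffer, and centrifuged at 12,000 g, 4 °C. 40 µg protein run on 12% SDS-PAGE and transferred to nitrocellulose. Blots probed overnight with anti-CB2, detected by HRP anti-rabbit and ECL, normalized to actin.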

Cannabinoid receptor 2 = Cannabinoid receptor 2 (Homo sapiens, UniProt P34972); experiment: Displacement of [3H]CP55940 from recombinant human CB2 receptor expressed in human HEK293 cell membrane after 90 mins; assay type: cell membranes
Chain of Cannabinoid receptor 2 (P34972 whole entry): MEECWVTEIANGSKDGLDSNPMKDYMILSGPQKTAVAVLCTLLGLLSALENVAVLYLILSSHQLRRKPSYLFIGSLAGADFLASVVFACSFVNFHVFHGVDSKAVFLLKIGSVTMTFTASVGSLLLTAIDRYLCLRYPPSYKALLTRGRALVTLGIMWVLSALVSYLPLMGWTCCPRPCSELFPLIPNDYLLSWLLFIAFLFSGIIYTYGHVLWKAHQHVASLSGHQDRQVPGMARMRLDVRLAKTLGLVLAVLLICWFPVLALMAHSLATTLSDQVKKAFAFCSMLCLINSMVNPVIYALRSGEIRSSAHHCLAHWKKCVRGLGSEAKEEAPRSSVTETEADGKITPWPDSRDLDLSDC
Procedure, shortened: (§2)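 Membranes of HEK-293 cells transfected with human recombinant CB1R (Bmax 2.5 pmol/mg protein) or CB2R (Bmax 4.7 pmol/mg protein). Test compound at increasing concentrations displaced [3H]CP55,940 over 90 min at 30 °C. Ki obtained from IC50 by Cheng–Prusoff. Means of at least three experiments run in duplicate.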

[2] = Antiproliferative activity against myelin basic protein-activated human lymphocytes at 0.3 uM; assay type: cell-based; settings: lymphocyte
DU-145 [3] = experiment: Down-regulation of CB2 receptor protein level in human DU145 cells at 0.3 uM after 24 hrs by immunoblot analysis in presence of CB1 receptor antagonist SR141716; assay type: functional, cell-based
DU-145 [4] = experiment: Down-regulation of CB2 receptor protein level in human DU145 cells at 0.3 uM after 24 hrs by immunoblot analysis; assay type: functional, cell-based; procedure, shortened: as §1
Cannabinoid receptor 1 = Cannabinoid receptor 1 (Homo sapiens, UniProt P21554); experiment: Displacement of [3H]CP55940 from recombinant human CB1 receptor expressed in human HEK293 cell membrane after 90 mins; assay type: cell membranes; procedure, shortened: as §2
Chain of Cannabinoid receptor 1 (P21554 whole entry): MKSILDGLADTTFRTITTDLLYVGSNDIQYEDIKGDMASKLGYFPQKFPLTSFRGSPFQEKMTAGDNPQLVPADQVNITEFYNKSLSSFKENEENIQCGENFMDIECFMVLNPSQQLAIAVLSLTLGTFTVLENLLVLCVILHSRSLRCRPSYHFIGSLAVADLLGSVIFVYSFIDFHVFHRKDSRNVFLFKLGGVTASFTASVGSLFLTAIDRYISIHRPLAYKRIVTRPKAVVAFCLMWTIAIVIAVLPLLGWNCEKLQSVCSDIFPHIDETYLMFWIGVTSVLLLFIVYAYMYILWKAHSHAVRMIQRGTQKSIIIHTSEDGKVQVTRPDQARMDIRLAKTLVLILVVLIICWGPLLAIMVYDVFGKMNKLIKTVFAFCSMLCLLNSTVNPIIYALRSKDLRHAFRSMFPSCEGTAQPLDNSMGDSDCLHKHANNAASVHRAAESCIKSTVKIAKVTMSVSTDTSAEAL

DU-145 [5] = experiment: Antiproliferative activity against human DU145 cells at 0.1 to 1 uM after 24 hrs by SRB assay; assay type: functional, cell-based
Procedure, shortened: (§3)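 DU-145 cells seeded at 10,000 per well, exposed 24 h to CB2 ligands, with or without SR144528 (3 µM). Line 2 covers 0.1 to 1 µM; lines 3 and 4 use 0.3 µM. Proliferation read as O.D. by sulforhodamine B. Three independent experiments; two-tailed t-test against vehicle and against ligand plus SR144528.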

DU-145 [6] = experiment: Antiproliferative activity against human DU145 cells at 0.3 uM after 24 hrs by SRB assay in presence of CB2 receptor antagonist SR144528; assay type: functional, cell-based; procedure, shortened: as §3
DU-145 [7] = experiment: Antiproliferative activity against human DU145 cells at 0.3 uM after 24 hrs by SRB assay; assay type: functional, cell-based; procedure, shortened: as §3
HEK293 = experiment: Selectivity index, ratio of Ki for recombinant human CB1 receptor expressed in human HEK293 cell membrane to recombinant human CB2 receptor expressed in human HEK293 cell membrane; assay type: cell-based
Procedure, shortened: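 Selectivity index is Ki(CB1)/Ki(CB2). Both Ki values come from [3H]CP55,940 displacement over 90 min at 30 °C, using membranes of HEK-293 cells expressing human recombinant CB1R or CB2R, with Cheng–Prusoff conversion.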

[8] = Antiproliferative activity against human WS1 cells at 1 uM after 4 days by XTT assay; assay type: cell-based; settings: for Activity: ws1, 96 h, 1 µM
Procedure, shortened: (§4)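 Cells kept at 37 °C, 5% CO2; seeded at 3 × 10³ cells per well, treated 3 h later with vehicle or ligand (1 µM in the four-day panel), medium and ligand renewed every two days for four days. Proliferation read by XTT staining; vehicle-treated O.D. taken as 100%. Two-tailed t-test versus vehicle.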

DU-145 [9] = experiment: Antiproliferative activity against human DU145 cells at 1 uM after 4 days by XTT assay; assay type: functional; settings: DU-145, 96 h; procedure, shortened: as §4
MCF7 = experiment: Antiproliferative activity against human MCF7 cells at 1 uM after 4 days by XTT assay; assay type: functional; settings: MCF7, 96 h; procedure, shortened: as §4
AGS = experiment: Antiproliferative activity against human AGS cells at 1 uM after 4 days by XTT assay; assay type: functional; settings: 96 h; procedure, shortened: as §4
T98G = experiment: Antiproliferative activity against human T98G cells at 1 uM after 4 days by XTT assay; assay type: functional; settings: 96 h; procedure, shortened: as §4
[10] = Solubility of the compound in DMSO/water solution; assay type: physicochemical

In the case of O=C(NC1CCCCCC1)c1cc2ccccc2n(CCN2CCOCC2)c1=O, the Activity (DU-145 [1]) is reported as “inactive”, the Ki (Cannabinoid receptor 2) is reported as 2 nM and the Activity [2] is reported as “Non-toxic”. The Activity (DU-145 [3]) was “Active”, the Activity (DU-145 [4]) was “Active” and the Ki (Cannabinoid receptor 1) was 206 nM. The inhibition (DU-145 [5]) was “Active”, the Activity (DU-145 [6]) was “inactive” and the Activity (DU-145 [7]) was “Active”. The Ratio Ki (HEK293) was 103, the Activity [8] was “Non-toxic” and the inhibition at 1 µM (DU-145 [9]) was 11%.

In the case of O=C(NC1CCCCC1)c1c(O)c2cccnc2n(CCN2CCOCC2)c1=O, the Ki (Cannabinoid receptor 2) is reported as 2.4 nM, the Ki (Cannabinoid receptor 1) is reported as 64.6 nM and the Ratio Ki (HEK293) is reported as 26.6.

For O=C(NC1CCCCC1)c1cc2ccccc2n(Cc2ccc(F)cc2)c1=O, the Ki (Cannabinoid receptor 2) was 2.9 nM, the Ki (Cannabinoid receptor 1) was 16.5 nM and the Ratio Ki (HEK293) was 5.7.

For Cc1ccc(Cn2nc(C(=O)N[C@@H]3C(C)(C)[C@@H]4CC[C@@]3(C)C4)cc2-c2ccc(Cl)c(C)c2)cc1, the Activity [2] was “Non-toxic”, the Activity (DU-145 [4]) was “Active” and the Activity (DU-145 [6]) was “inactive”.

O=C(NC1CCCCC1)c1cccnc1OCc1ccccc1 gave a Ki (Cannabinoid receptor 2) of 916 nM and a Ki (Cannabinoid receptor 1) greater than 10000 nM.

For O=C(NC1CCCCC1)c1c(O)c2cccnc2n(Cc2ccccc2)c1=O, the Ki (Cannabinoid receptor 2) was 79 nM, the Ki (Cannabinoid receptor 1) was 560 nM and the Ratio Ki (HEK293) was 7.1.

For O=C(NC1CCCCCC1)c1cccn(Cc2ccc(F)cc2)c1=O, the Activity (DU-145 [1]) was “inactive”, the Ki (Cannabinoid receptor 2) was 7.8 nM and the Activity [2] was “Non-toxic”. For the same compound, the Activity (DU-145 [3]) was “Active”, the inhibition at 1 µM (MCF7) was 12% and the Activity (DU-145 [4]) was “Active”. The Ki (Cannabinoid receptor 1) was 43 nM, the inhibition (DU-145 [5]) was “Active” and the Activity (DU-145 [6]) was “inactive”. The Activity (DU-145 [7]) was “Active”, the Ratio Ki (HEK293) was 5.5 and the Activity [8] was “Non-toxic”. The inhibition at 1 µM (DU-145 [9]) was 15%.

In the case of O=C(NC1CCCCCC1)c1cccn(CCN2CCOCC2)c1=O, the Ki (Cannabinoid receptor 2) is reported as 790 nM, the Ki (Cannabinoid receptor 1) is reported as 950 nM and the Ratio Ki (HEK293) is reported as 1.2.

In the case of O=C(NC1CCCCCC1)c1c(O)c2cccnc2n(CCN2CCOCC2)c1=O, the Activity (DU-145 [1]) is reported as “inactive”, the Ki (Cannabinoid receptor 2) is reported as 1.8 nM and the Activity [2] is reported as “Non-toxic”. For the same compound, the Activity (DU-145 [3]) was “Active”, the inhibition at 1 µM (MCF7) was 26% and the Activity (DU-145 [4]) was “Active”. The Ki (Cannabinoid receptor 1) was 234 nM, the inhibition at 1 µM (AGS) was 62% and the inhibition (DU-145 [5]) was “Active”. For the same compound, the inhibition at 1 µM (T98G) was 15%, the Activity (DU-145 [6]) was “inactive” and the Activity (DU-145 [7]) was “Active”. The Ratio Ki (HEK293) was 130, the inhibition at 96 h, 1 µM ([8]; WS1 cells) was 21% and the inhibition at 1 µM (DU-145 [9]) was 33%.

For O=C(NC1CCCCC1)c1cccn(CCN2CCOCC2)c1=O, the Ki (Cannabinoid receptor 2) was 7900 nM and the Ki (Cannabinoid receptor 1) was greater than 10000 nM.

Compound CCCC(C)(C)c1ccc2c(c1)OC(C)(C)[C@@H]1CC=C(C)C[C@@H]21 has a Ki (Cannabinoid receptor 2) of 1.82 nM and a Ki (Cannabinoid receptor 1) of 117 nM.

In the case of O=C(NC1CCCCC1)c1cccn(Cc2ccccc2)c1=O, the Ki (Cannabinoid receptor 2) is reported as 200 nM, the Ki (Cannabinoid receptor 1) is reported as 800 nM and the Ratio Ki (HEK293) is reported as 4.

With O=C(NC1CCCCC1)c1c(O)c2cccnc2n(Cc2ccc(F)cc2)c1=O the solubility [10] was “Insoluble”.

In the case of O=C(NC1CCCCCC1)c1cccnc1OCc1ccc(F)cc1, the Ki (Cannabinoid receptor 2) is reported as 25 nM, the Ki (Cannabinoid receptor 1) is reported as 100 nM and the Ratio Ki (HEK293) is reported as 4.

O=C(NC1CCCCC1)c1cc2ccccc2n(CCN2CCOCC2)c1=O showed a Ki (Cannabinoid receptor 2) of 9 nM, a Ki (Cannabinoid receptor 1) of 300 nM and a Ratio Ki (HEK293) of 33.

For O=C(NC1CCCCCC1)c1c(O)c2cccnc2n(Cc2ccc(F)cc2)c1=O, the solubility [10] was “Insoluble”.

O=C(NC1CCCCC1)c1cccnc1OCc1ccc(F)cc1 gave a Ki (Cannabinoid receptor 2) of 250 nM, a Ki (Cannabinoid receptor 1) of 1810 nM and a Ratio Ki (HEK293) of 7.3.

For O=C(NC1CCCCC1)c1cccn(Cc2ccc(F)cc2)c1=O, the Ki (Cannabinoid receptor 2) was 20 nM, the Ki (Cannabinoid receptor 1) was 70 nM and the Ratio Ki (HEK293) was 3.5.

Compound O=C(NC1CCCCC1)c1cc2ccccc2n(Cc2ccccc2)c1=O has a Ki (Cannabinoid receptor 2) of 16 nM, a Ki (Cannabinoid receptor 1) of 67 nM and a Ratio Ki (HEK293) of 4.2.

O=C(NC1CCCCC1)c1cc2ccccc2nc1OCc1ccc(F)cc1 showed a Ki (Cannabinoid receptor 2) of 130 nM, a Ki (Cannabinoid receptor 1) of 1200 nM and a Ratio Ki (HEK293) of 9.2.

With O=C(NC1CCCCCC1)c1cc2ccccc2n(Cc2ccc(F)cc2)c1=O the Ki (Cannabinoid receptor 2) was 0.25 nM, the Ki (Cannabinoid receptor 1) was 11.6 nM and the Ratio Ki (HEK293) was 48.
